# According to ChEMBL document CHEMBL4257543, “Structural optimization and antibacterial evaluation of rhodomyrtosone B analogues against MRSA strains” (Medchemcomm, 2018):
# The source made the active and inactive calls.
# Columns and labels:
# [1] = system: Staphylococcus aureus; test: Antibacterial activity against Staphylococcus aureus ATCC 6538 by micro dilution susceptibility test; type: functional
# Summary of the method: (§1)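 Microbroth dilution MIC in Mueller–Hinton broth following CLSI guidelines, vancomycin as positive control; resazurin added as visible growth indicator. Assays run at least in triplicate.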
# [2] = system: Staphylococcus aureus; test: Antibacterial activity against methicillin-resistant Staphylococcus aureus JCSC 4788 by micro dilution susceptibility test; type: functional; summary of the method: as §1
# [3] = system: Staphylococcus aureus; test: Antibacterial activity against methicillin-resistant Staphylococcus aureus JCSC 4788 at sub-MIC re-passaged at 24 hrs intervals for 5 times by micro dilution susceptibility test; type: functional, organism-based
# Summary of the method: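 Exponential-phase MRSA JCSC 4788 at 37 °C passaged into fresh MHB containing compound at a sub-inhibitory concentration and re-passaged at 24 h intervals up to at least 20 passages; MIC then redetermined by CLSI microbroth dilution in MHB. Resistance defined as a more than 4-fold increase over the initial MIC.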
# [4] = system: Staphylococcus aureus; test: Ratio of MIC for methicillin-resistant Staphylococcus aureus JCSC 4788 re-passaged at 24 hrs intervals for 20 times to MIC for methicillin-resistant Staphylococcus aureus JCSC 4788; type: functional
# Summary of the method: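 Sequential passaging of MRSA JCSC 4788 in MHB with sub-inhibitory compound at 24 h intervals for at least 20 passages at 37 °C. MIC after passaging, by CLSI microbroth dilution, is divided by the initial MIC. Resistance is defined as a rise of more than 4-fold.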
# [5] = system: Staphylococcus aureus; test: Antibacterial activity against Staphylococcus aureus ATCC 29213 by micro dilution susceptibility test; type: functional; summary of the method: as §1
# [6] = system: Staphylococcus aureus; test: Antibacterial activity against methicillin-resistant Staphylococcus aureus 85/2082 by micro dilution susceptibility test; type: functional; summary of the method: as §1
# [7] = system: Candida albicans; test: Antibacterial activity against Candida albicans ATCC 10231 by micro dilution susceptibility test; type: functional
# Summary of the method: (§2)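 Microbroth dilution MIC in Mueller–Hinton broth following CLSI guidelines, with vancomycin as positive control; assays run at least in triplicate.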
# [8] = system: Staphylococcus aureus; test: Antibacterial activity against methicillin-resistant Staphylococcus aureus NCTC 10442 by micro dilution susceptibility test; type: functional; summary of the method: as §1
# [9] = system: Paenibacillus polymyxa; test: Antibacterial activity against Bacillus polymyxa GIM 1.467 by micro dilution susceptibility test; type: functional; summary of the method: as §2
# [10] = system: Staphylococcus aureus; test: Antibacterial activity against methicillin-resistant Staphylococcus aureus JCSC 4744 by micro dilution susceptibility test; type: functional; summary of the method: as §1
# [11] = system: Staphylococcus aureus; test: Antibacterial activity against Staphylococcus aureus CMCC 26003 by micro dilution susceptibility test; type: functional; summary of the method: as §1
# [12] = system: Staphylococcus aureus; test: Antibacterial activity against methicillin-resistant Staphylococcus aureus JCSC 4469 by micro dilution susceptibility test; type: functional; summary of the method: as §1
# [13] = system: Staphylococcus aureus; test: Antibacterial activity against methicillin-resistant Staphylococcus aureus N315 by micro dilution susceptibility test; type: functional; summary of the method: as §1
# [14] = system: Escherichia coli; test: Antibacterial activity against Escherichia coli ATCC 8739 by micro dilution susceptibility test; type: functional; summary of the method: as §2
# [15] = system: Enterococcus faecalis; test: Antibacterial activity against Enterococcus faecalis ATCC 29212 by micro dilution susceptibility test; type: functional; summary of the method: as §2
# [16] = system: Staphylococcus aureus; test: Antibacterial activity against methicillin-resistant Staphylococcus aureus JCSC 2172 by micro dilution susceptibility test; type: functional; summary of the method: as §1
# [17] = system: Shigella dysenteriae; test: Antibacterial activity against Shigella dysenteriae CMCC 51252 by micro dilution susceptibility test; type: functional; summary of the method: as §1
# [18] = system: Enterococcus faecium; test: Antibacterial activity against vancomycin-resistant Enterococcus faecium by micro dilution susceptibility test; type: functional; summary of the method: as §1
# [19] = system: Paenibacillus polymyxa; test: Antibacterial activity against Bacillus polymyxa ATCC 842 by micro dilution susceptibility test; type: functional; summary of the method: as §2
# [20] = system: Bacillus cereus; test: Antibacterial activity against Bacillus cereus ATCC 10876 by micro dilution susceptibility test; type: functional; summary of the method: as §2
# [21] = system: Salmonella typhi; test: Antibacterial activity against Salmonella typhi CMCC 44102 by micro dilution susceptibility test; type: functional, Salmonella enterica subsp. enterica serovar Typhi; settings: Salmonella enterica; summary of the method: as §1
# [22] = system: Staphylococcus epidermidis; test: Antibacterial activity against Staphylococcus epidermidis ATCC 12228 by micro dilution susceptibility test; type: functional; summary of the method: as §2
# [23] = system: Staphylococcus aureus; test: Antibacterial activity against methicillin-resistant Staphylococcus aureus JCSC 3063 by micro dilution susceptibility test; type: functional; summary of the method: as §1
# [24] = system: Cutibacterium acnes; test: Antibacterial activity against Propionicibacterium acnes ATCC 6919 by micro dilution susceptibility test; type: functional
# Summary of the method: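 Microbroth dilution MIC in Mueller–Hinton broth following CLSI guidelines; […]; resazurin added as visible growth indicator; vancomycin positive control; at least triplicate.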
# [25] = system: Staphylococcus aureus; test: Antibacterial activity against methicillin-resistant Staphylococcus aureus JCSC 4788 in Balb/c mouse skin infection model assessed as reduction in skin ulcer formation at 40 ug administered as single dose via intradermal route measured 3 to 8 days post-infection; type: functional, organism-based
# Summary of the method: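 Female BALB/c mice (18–20 g) injected intradermally in abdominal skin with 0.1 mL of MRSA JCSC 4788 (1×10^8 CFU) mixed with a single 40 μg dose in DMSO; DMSO-vehicle controls. Body weight and lesion size recorded daily for 11 days, ulcers imaged at 3 and 8 days; n = 6, mean ± SD.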
# [26] = system: Staphylococcus aureus; test: Induction of membrane disruption in methicillin-resistant Staphylococcus aureus JCSC 4788 assessed as increase in fluorescence intensity at 0.25 to 8 ug/ml measured after 3 hrs by SYTOX green dye based fluorescence assay; type: functional, organism-based
# Summary of the method: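 Exponential-phase MRSA JCSC 4788 washed and set to OD620 0.4 in 0.85% NaCl, exposed to serial compound concentrations for 3 h, then 3 μM SYTOX Green for 20 min. Fluorescence read at ex 504/em 523 nm with melittin as positive control and vancomycin as comparator; mean ± SD, n = 3.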
SMILES,MIC [1],MIC [2],further results
CCCCCC(=O)c1c(O)cc(O)c2c1OC1=C(C(=O)C(C)(C)C(=O)C1(C)C)C2CC(C)C (stereo unspecified),0.5 µg/mL,0.5 µg/mL,–
CCCCCCCCCC(=O)c1c(O)cc(O)c2c1OC1=C(C(=O)C(C)(C)C(=O)C1(C)C)C2CC(C)C (stereo unspecified),0.5 µg/mL,0.5 µg/mL,–
CCCCCCCCCCCCCC(=O)c1c(O)cc(O)c2c1OC1=C(C(=O)C(C)(C)C(=O)C1(C)C)C2CC(C)C (stereo unspecified),128 µg/mL,256 µg/mL,–
CC(C)CC1C2=C(Oc3c(C(=O)CCc4ccccc4)c(O)cc(O)c31)C(C)(C)C(=O)C(C)(C)C2=O (stereo unspecified),2 µg/mL,2 µg/mL,–
CC(C)CC1C2=C(Oc3cc(O)cc(O)c31)C(C)(C)C(=O)C(C)(C)C2=O (stereo unspecified),> 256 µg/mL,256 µg/mL,–
CCCCCCCCCCC(=O)c1c(O)cc(O)c2c1OC1=C(C(=O)C(C)(C)C(=O)C1(C)C)C2CC(C)C (stereo unspecified),1 µg/mL,1 µg/mL,–
CCC(=O)c1c(O)cc(O)c2c1OC1=C(C(=O)C(C)(C)C(=O)C1(C)C)C2CC(C)C (stereo unspecified),2 µg/mL,2 µg/mL,–
CC(C)CC1C2=C(Oc3c(C(=O)C4CCCCC4)c(O)cc(O)c31)C(C)(C)C(=O)C(C)(C)C2=O (stereo unspecified),2 µg/mL,4 µg/mL,–
CCCCCCC(=O)c1c(O)cc(O)c2c1OC1=C(C(=O)C(C)(C)C(=O)C1(C)C)C2CC(C)C (stereo unspecified),0.25 µg/mL,0.5 µg/mL,–
CCCCCCCCCCCCCCCC(=O)c1c(O)cc(O)c2c1OC1=C(C(=O)C(C)(C)C(=O)C1(C)C)C2CC(C)C (stereo unspecified),> 256 µg/mL,> 256 µg/mL,–
CC1COc2c(N3CCN(C)CC3)c(F)cc3c(=O)c(C(=O)O)cn1c23 (stereo unspecified) [OFLOXACIN],–,–,Activity [3]: inactive; Ratio [4]: 16
CC(C)CC1C2=C(Oc3c(C(=O)C4CCC4)c(O)cc(O)c31)C(C)(C)C(=O)C(C)(C)C2=O (stereo unspecified),4 µg/mL,8 µg/mL,–
CC(C)CC1C2=C(Oc3c(C(=O)C(C)C)c(O)cc(O)c31)C(C)(C)C(=O)C(C)(C)C2=O (stereo unspecified),4 µg/mL,4 µg/mL,–
CC(C)CC1C2=C(Oc3c(C(=O)Cc4ccccc4)c(O)cc(O)c31)C(C)(C)C(=O)C(C)(C)C2=O (stereo unspecified),4 µg/mL,4 µg/mL,–
CCCCCCCCC(=O)c1c(O)cc(O)c2c1OC1=C(C(=O)C(C)(C)C(=O)C1(C)C)C2CC(C)C (stereo unspecified),0.25 µg/mL,0.5 µg/mL,–
CCCCCCCCCCCC(=O)c1c(O)cc(O)c2c1OC1=C(C(=O)C(C)(C)C(=O)C1(C)C)C2CC(C)C (stereo unspecified),8 µg/mL,8 µg/mL,–
CC(C)CC1C2=C(Oc3c(C(=O)C4CCCC4)c(O)cc(O)c31)C(C)(C)C(=O)C(C)(C)C2=O (stereo unspecified),4 µg/mL,4 µg/mL,–
CCCC(=O)c1c(O)cc(O)c2c1OC1=C(C(=O)C(C)(C)C(=O)C1(C)C)C2CC(C)C (stereo unspecified),2 µg/mL,2 µg/mL,–
CC(C)CC(=O)c1c(O)cc(O)c2c1OC1=C(C(=O)C(C)(C)C(=O)C1(C)C)C2CC(C)C (stereo unspecified),0.5 to 1 µg/mL,1 µg/mL,MIC [5]: 1 µg/mL; MIC [6]: 1 µg/mL; MIC [7]: > 32 µg/mL; MIC [8]: 1 µg/mL; MIC [9]: > 32 µg/mL; MIC [10]: 0.5 µg/mL; MIC [11]: 0.5 µg/mL; MIC [12]: 0.5 µg/mL; MIC [13]: 1 µg/mL; MIC [14]: > 32 µg/mL; MIC [15]: 1 µg/mL; MIC [16]: 0.5 µg/mL; MIC [17]: > 32 µg/mL; MIC [18]: 2 µg/mL; MIC [19]: > 32 µg/mL; MIC [20]: 0.5 µg/mL; MIC [21]: > 32 µg/mL; MIC [22]: 1 µg/mL; MIC [23]: 0.5 µg/mL; MIC [24]: 0.5 µg/mL
CCCCC(=O)c1c(O)cc(O)c2c1OC1=C(C(=O)C(C)(C)C(=O)C1(C)C)C2CC(C)C (stereo unspecified),0.5 µg/mL,1 µg/mL,–
CC(C)CC(=O)c1c(O)cc2c(c1O)C(CC(C)C)C1=C(O2)C(C)(C)C(=O)C(C)(C)C1=O (stereo unspecified),1 µg/mL,1 µg/mL,–
CC(C)CC1C2=C(Oc3c(C=O)c(O)cc(O)c31)C(C)(C)C(=O)C(C)(C)C2=O (stereo unspecified),128 µg/mL,128 µg/mL,–
CC(=O)c1c(O)cc(O)c2c1OC1=C(C(=O)C(C)(C)C(=O)C1(C)C)C2CC(C)C (stereo unspecified),4 µg/mL,4 µg/mL,–
CN[C@H](CC(C)C)C(=O)N[C@H]1C(=O)N[C@@H](CC(N)=O)C(=O)N[C@H]2C(=O)N[C@H]3C(=O)N[C@H](C(=O)N[C@H](C(=O)O)c4cc(O)cc(O)c4-c4cc3ccc4O)[C@H](O)c3ccc(c(Cl)c3)Oc3cc2cc(c3O[C@@H]2O[C@H](CO)[C@@H](O)[C@H](O)[C@H]2O[C@H]2C[C@](C)(N)[C@H](O)[C@H](C)O2)Oc2ccc(cc2Cl)[C@H]1O [VANCOMYCIN],0.5 to 1 µg/mL,–,MIC [7]: > 32 µg/mL; MIC [9]: > 32 µg/mL; Activity [25]: Active; MIC [14]: > 32 µg/mL; MIC [15]: 0.5 µg/mL; Activity [26]: inactive; MIC [17]: > 32 µg/mL; MIC [18]: > 32 µg/mL; MIC [19]: > 32 µg/mL; MIC [20]: 0.5 µg/mL; MIC [21]: > 32 µg/mL; MIC [22]: 0.5 µg/mL; MIC [24]: 0.5 µg/mL
CC[C@H](C)[C@H](NC(=O)CN)C(=O)NCC(=O)N[C@@H](C)C(=O)N[C@H](C(=O)N[C@@H](CC(C)C)C(=O)N[C@@H](CCCCN)C(=O)N[C@H](C(=O)N[C@@H](CC(C)C)C(=O)N[C@H](C(=O)N[C@H](C(=O)NCC(=O)N[C@@H](CC(C)C)C(=O)N1CCC[C@H]1C(=O)N[C@@H](C)C(=O)N[C@@H](CC(C)C)C(=O)N[C@H](C(=O)N[C@@H](CO)C(=O)N[C@@H](Cc1c[nH]c2ccccc12)C(=O)N[C@H](C(=O)N[C@@H](CCCCN)C(=O)N[C@@H](CCCNC(=N)N)C(=O)N[C@@H](CCCCN)C(=O)N[C@@H](CCCNC(=N)N)C(=O)N[C@@H](CCC(N)=O)C(=O)N[C@@H](CCC(N)=O)C(N)=O)[C@@H](C)CC)[C@@H](C)CC)[C@@H](C)O)[C@@H](C)O)C(C)C)C(C)C,–,–,Activity [26]: Active
